# Myeloid diff MLP: myeloid differentiation induction; ER-HoxA9 myeloid progenitors, lysozyme-GFP differentiation, flow cytometry; calls only at 10 µM; 1% of 360,000 active;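 active = normalized GFP-positive differentiation at or above the plate's own cutoff, the solvent-only control mean plus 3 SD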;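 note: cells exposed to compound for four days before flow analysis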
# Arrestin-AP2 inh: blocks beta-arrestin peptide binding to AP2 adaptin; 0.31% of 340,000 active; inhibition, % at 10 µM; FITC-arrestin peptide / GST-AP2 beads, flow cytometry; AP2 beta2 appendage carries R879A mutation;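 active = inhibition above a set limit, near 3 SD of compounds lacking own fluorescence, cut at about 54% in these data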;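 note: plate controls were DMSO wells for no effect and 5 µM unlabelled arrestin peptide for full effect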
#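 test system = AP2 appendage R879A on GSH beads | buffer or medium = PBS plus Tween 20 (0.05%) and BSA (0.1%) | incubation = 12 min plus 1 h, RT | detection = bead flow cytometry, FITC channel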
# ABCB6 inh 2: blocks the human ABCB6 transporter. fluorescence ratio to DMSO, % at 10 µM. K562-ABCB6 porphyrin accumulation, flow cytometry, 1 h; hits give low values. 0.19% of 360,000 active. Q9NP58;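 active = fluorescence ratio to DMSO below 75%, the collection mean minus 3 SD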;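 note: signal is porphyrin accumulated inside mitochondria; 100% equals median channel fluorescence of DMSO control wells; lower ratio means ABCB6 inhibition with less porphyrin fluorescence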
# CendR NRP1 mod: modulators of CendR peptide binding to human neuropilin-1. O14786. FAM-RPARPAR peptide binding to NRP-1, fluorescence polarization. inhibition, % at 25 µM. 0.85% of 360,000 active. AID 602438;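 active = inhibition or corrected inhibition above about 18%, plus a signal ratio from 0.5 to 1.5, limit read from the data, passing the limit was not always enough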
# Granule exo inh: blocks lytic granule exocytosis. inhibition, % at 10 µM. 0.66% of 360,000 active. TALL-104 LAMP-1 surface exposure, flow cytometry; cells stimulated with thapsigargin and PMA;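 active = inhibition above about 55%, limit read from the data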
# ATG4B inhibitor: blocks human ATG4B protease cleavage of LC3 substrate; ATG4B cleavage of LC3-PLA2, NBD-HPC fluorescence, 1 h; 0.51% of 340,000 active; inhibition, % at 8.33 µM; Q9Y4P1; in the data active = inhibition above about 40%
# Myeloid diff: promotes myeloid progenitor differentiation | shares compounds with Myeloid diff MLP | ER-HoxA9 myeloid progenitors, GFP/Mac1 double-positive flow | calls only | 2% of 2,300 active | AID 651706;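 active = share of green or green-and-red cells above 9 and 9% in run 1 or 4 and 3% in run 2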
# GFP autofluor: flagged as fluorescent in myeloid differentiation counter-screen; shares compounds with Myeloid diff MLP; fluorescence response, % (test concentration not listed); 7.4% of 2,300 active; ER-HoxA9 myeloid progenitors, no estrogen, GFP autofluorescence flow cytometry; vehicle wells 0%, positive control 100%; AID 651707;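 active = over 5% cells positive for green fluorescent reporter, or over 2% positive for both it and APC stain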;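 note: range taken on the double positive population between DMSO and positive control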
# * = called active by the depositor; i = inactive; ? = inconclusive; / = no result given; + = active, no number. The list is not random: actives were taken first. Their share in the collection is about 3.3%.
SMILES,Myeloid diff MLP,Arrestin-AP2 inh,ABCB6 inh 2,CendR NRP1 mod,Granule exo inh,ATG4B inhibitor,Myeloid diff,GFP autofluor
Cc1c(N/N=C(\C#N)C(=O)c2ccccc2)c(=O)n(-c2ccccc2)n1C,i,22.6,100.0,-6.5,1.4,0.6,i,6.9*
COc1cccc(COc2ccccc2C2Nc3ccc(Br)cc3C(=O)N2NC(=O)c2ccncc2)c1 (centres undefined),i,3.6,100.0,-9.8,10.5,-4.1,/,/
COc1ccc(C2=NN(C(=O)CSc3nnc(-c4ccccc4F)o3)C(c3ccco3)C2)cc1 (centres undefined),i,-9.0,105.0,-4.0,8.7,14.3,i,0.0
COc1ccc(-c2nn(C)c(=O)c3ccccc23)cc1NC(=O)Cn1nc(C)c2ccccc2c1=O,+,6.1,96.0,5.5,-3.4,-2.1,i,0.0
CC#CCN1c2ccccc2[C@]23C[C@@H](C(=O)OC)N(C(=O)NC4CCCCC4)C2=NC(C(=O)OC)=C(C(=O)OC)[C@H]13,i,15.9,96.0,8.8,1.4,-7.4,i,0.3
O=C(NCc1cccc(C(F)(F)F)c1)C1CC(c2c(Cl)cccc2Cl)=NO1 (centres undefined),i,1.4,101.0,10.9,3.8,32.6,/,/
Cc1ccc(C2(C)NC(=O)N(CC(=O)Nc3cc(S(=O)(=O)N4CCCCC4)ccc3OC(C)C)C2=O)cc1 (centres undefined),+,-6.3,98.0,-11.6,3.9,-12.7,i,0.3
COc1ccc2ccccc2c1CNC(=O)CC1C(=O)NCCN1CC(C)C (centres undefined),+,2.6,108.0,-28.0,19.7,5.4,i,0.5
COc1ccc(C(=O)Nc2ccc(S(=O)(=O)NC(C)=O)cc2)cc1[N+](=O)[O-],i,-11.1,102.0,-0.3,-3.4,3.6,/,/
COC(=O)Cc1ccc(NC(=S)NCCO)cc1,i,22.9,94.0,9.5,6.7,-6.7,/,/
CCCn1c(=N)n(CC(=O)C(C)(C)C)c2ccccc21,i,-0.1,97.0,1.7,1.0,-4.2,/,/
C#CC[N+]1(CC#Cc2ccccc2)CCCC1,+,7.0,101.0,4.3,-1.8,-6.2,i,0.4
COc1ccc(C(C(=O)NC2CCCCC2)N(C(=O)CCl)c2cccc(Cl)c2)cc1 (centres undefined),?,1.1,93.0,-3.6,7.9,7.1,/,/
NC(=O)CCC(NS(=O)(=O)c1ccc(Cl)cc1)C(=O)NCC1CCCCC1 (centres undefined),i,-7.8,99.0,-29.0,-10.3,-2.3,i,0.0
Nc1cc(Nc2ccccc2)ccn1,+,0.9,101.0,14.4,-0.9,-1.4,i,2.4
CC(C)(C)OC(=O)N[C@H](C(=O)OC(C)(C)C)c1ccc2ccccc2c1,+,-1.4,102.0,-0.8,1.4,7.3,i,0.6
Cc1cc2oc(C(=O)Nc3c(C)n(C)n(-c4ccccc4)c3=O)c(C)c2cc1C,i,1.6,102.0,13.8,-1.0,-8.2,i,0.0
C=CCNC(=O)c1ccc(N(CC=C)S(C)(=O)=O)cc1,+,-11.4,94.0,0.9,-2.2,-6.9,i,0.0
CCCS(=O)(=O)NC(=O)C1(C)CCN(C(=O)c2cccc(C(F)(F)F)c2)C1 (centres undefined),+,/,99.0,6.8,-1.2,/,i,0.0
O=c1[nH]c2c(cnn2-c2ccc(Cl)cc2)c(=O)n1-c1cccc(Cl)c1,i,-2.5,100.0,15.9,-6.4,-1.7,/,/
CCOC(=O)c1cc(-c2ccccc2)sc1NC(=S)Nc1cc(C)ccn1,+,3.2,94.0,-39.0,-2.4,-4.6,i,0.0
O=C(NCC1CCCO1)c1ccc(NC(=O)c2cccc([N+](=O)[O-])c2)cc1 (centres undefined),i,7.5,100.0,-7.8,1.3,4.1,/,/
C=CCOc1ccc(C2C(C(=O)c3ccco3)=C(O)C(=O)N2Cc2cccnc2)cc1 (centres undefined),i,7.2,97.0,-5.2,2.1,-6.0,i,12.7*
CC(=O)c1cnc(Nc2cccc(C)c2)s1,i,7.3,97.0,10.5,-1.6,-0.1,/,/
CCOC(=O)C1=NN(C(=O)c2ccc(OC)cc2)C(O)(c2ccc(Cl)cc2)C1 (centres undefined),+,13.2,96.0,-8.3,-0.2,-8.6,i,0.0
